# Test results published in ChEMBL document CHEMBL1177700, “Discovery of bishomo(hetero)arylpiperazines as novel multifunctional ligands targeting dopamine D(3) and serotonin 5-HT(1A) and 5-HT(2A) receptors” (J Med Chem, 2010).
# Calls of active or inactive are those of the source. No cut-off for these calls is given here.
# Molecular target: Voltage-gated inwardly rectifying potassium channel KCNH2 (Homo sapiens, UniProt Q12809)
# Experiment: Binding affinity to human ERG expressed in HEK293 cells
# Format: cell-based
# Conditions: not given
# Sequence of Voltage-gated inwardly rectifying potassium channel KCNH2 (Q12809 whole entry): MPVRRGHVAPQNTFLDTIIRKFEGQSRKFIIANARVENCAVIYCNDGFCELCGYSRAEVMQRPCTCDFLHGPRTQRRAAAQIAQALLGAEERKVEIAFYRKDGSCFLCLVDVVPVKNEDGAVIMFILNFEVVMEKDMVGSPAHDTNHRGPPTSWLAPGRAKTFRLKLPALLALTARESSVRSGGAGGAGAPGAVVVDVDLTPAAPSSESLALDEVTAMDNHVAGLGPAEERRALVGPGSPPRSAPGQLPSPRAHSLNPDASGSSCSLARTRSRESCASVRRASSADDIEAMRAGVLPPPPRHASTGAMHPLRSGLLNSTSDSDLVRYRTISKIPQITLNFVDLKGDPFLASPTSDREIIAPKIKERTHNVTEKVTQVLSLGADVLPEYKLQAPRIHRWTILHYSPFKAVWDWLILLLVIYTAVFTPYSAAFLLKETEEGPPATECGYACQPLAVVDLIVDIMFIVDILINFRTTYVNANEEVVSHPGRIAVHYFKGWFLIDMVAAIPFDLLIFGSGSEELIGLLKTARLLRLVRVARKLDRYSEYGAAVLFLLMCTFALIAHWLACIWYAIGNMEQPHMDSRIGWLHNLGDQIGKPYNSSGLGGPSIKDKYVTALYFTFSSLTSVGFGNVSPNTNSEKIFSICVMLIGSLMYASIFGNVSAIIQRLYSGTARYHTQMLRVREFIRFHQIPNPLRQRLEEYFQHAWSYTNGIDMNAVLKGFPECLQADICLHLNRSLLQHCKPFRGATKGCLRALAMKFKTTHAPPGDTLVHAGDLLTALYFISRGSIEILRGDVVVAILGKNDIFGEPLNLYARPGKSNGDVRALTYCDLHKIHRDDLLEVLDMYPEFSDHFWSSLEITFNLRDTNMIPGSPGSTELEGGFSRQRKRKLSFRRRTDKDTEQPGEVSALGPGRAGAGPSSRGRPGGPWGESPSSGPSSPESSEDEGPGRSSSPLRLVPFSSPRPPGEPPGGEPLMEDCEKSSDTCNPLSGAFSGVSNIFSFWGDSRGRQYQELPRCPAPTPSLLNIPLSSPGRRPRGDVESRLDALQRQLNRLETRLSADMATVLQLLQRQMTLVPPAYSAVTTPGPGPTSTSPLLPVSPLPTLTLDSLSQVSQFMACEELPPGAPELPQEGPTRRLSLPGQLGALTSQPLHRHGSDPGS
row,Structure (SMILES),Ki
1,Cc1cccc(N2CCN(CCCCCCN3CCN(c4cccc(C)c4)CC3)CC2)c1,2.2 µM
2,COc1cccc(N2CCN(CCCCCCN3CCN(c4cccc(Cl)c4)CC3)CC2)c1,1.2 µM
3,c1ccc(N2CCN(CCCCCCN3CCN(c4ccnc5ccccc45)CC3)CC2)cc1,3.8 µM
4,Cc1cccc(N2CCN(CCCCCCN3CCN(c4ccccn4)CC3)CC2)c1,8.7 µM

# System: Mus musculus
# Experiment: Antipsychotic activity in ip dosed NMRI mouse assessed as reduction in spontaneous exploratory locomotor activity administered 30 mins prior to testing measured for 60 mins
# Format: functional
# Conditions: not given
row,Structure (SMILES),ED50
1,O=C(CCCN1CCC(O)(c2ccc(Cl)cc2)CC1)c1ccc(F)cc1 [HALOPERIDOL],0.08 mg/kg
2,O=C1CCc2ccc(OCCCCN3CCN(c4cccc(Cl)c4Cl)CC3)cc2N1 [ARIPIPRAZOLE],2.5 mg/kg

# System: Mus musculus
# Experiment: Antipsychotic activity in NMRI mouse assessed as increase of methamphetamine-induced locomotor activity at 0.3 mg/kg, ip administered 30 mins prior to testing measured for 60 mins
# Format: functional, organism-based
# Design: dose 0.3 mg/kg
# Conditions: not given
row,Structure (SMILES),Activity
1,Cc1cccc(N2CCN(CCCCCCN3CCN(c4ccccn4)CC3)CC2)c1,Active

# Molecular target: not listed separately
# Experiment: Displacement of [3H]mesulergine from 5HT2C receptor in CRL:(HA) BR albino guinea pig cortex by scintillation spectrometry
# Design: species or system Cavia porcellus
# Conditions: not given
# Outline: (§1)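 Radioligand displacement binding gave Ki (nM). Each value is the mean of three determinations, with SD within 10% of the mean.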
row,Structure (SMILES),Ki
1,Cc1cccc(N2CCN(CCCCCCN3CCN(c4cccc(C)n4)CC3)CC2)c1,0.068 µM
2,Cc1cccc(N2CCN(CCCCCCN3CCN(c4cccc(C)c4)CC3)CC2)c1,0.12 µM
3,COc1cccc(N2CCN(CCCCCCN3CCN(c4cccc(Cl)c4)CC3)CC2)c1,0.092 µM
4,c1ccc(N2CCN(CCCCCCN3CCN(c4ccnc5ccccc45)CC3)CC2)cc1,> 1 µM
5,Cc1cccc(N2CCN(CCCCNC(=O)c3cc4ccccc4o3)CC2)c1,0.206 µM
6,Cc1cccc(N2CCN(CCCCCCN3CCN(c4ccccn4)CC3)CC2)c1,0.15 µM

# System: not listed separately
# Experiment: Cmax in NMRI mouse at 3 mg/kg, ip
# Format: ADME, organism-based
# Design: dose 3 mg/kg, route intraperitoneal
# Conditions: in vivo
# Outline: (§2)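 Mice received a single 3 mg/kg ip dose, and plasma concentrations were measured over time. […] Cmax, Tmax and T1/2 were taken from the plasma level profiles.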
row,Structure (SMILES),Cmax
1,Cc1cccc(N2CCN(CCCCCCN3CCN(c4cccc(C)n4)CC3)CC2)c1,0.058 µg/mL
2,Cc1cccc(N2CCN(CCCCNC(=O)c3cc4ccccc4o3)CC2)c1,0.155 µg/mL

# System: not listed separately
# Experiment: Partition coefficient, log P of the compound
# Format: physicochemical
# Conditions: octanol/water
row,Structure (SMILES),logP
1,Cc1cccc(N2CCN(CCCCCCN3CCN(c4cccc(C)n4)CC3)CC2)c1,4.62
2,Cc1cccc(N2CCN(CCCCCCN3CCN(c4cccc(C)c4)CC3)CC2)c1,5
3,COc1cccc(N2CCN(CCCCCCN3CCN(c4cccc(Cl)c4)CC3)CC2)c1,4.7
4,c1ccc(N2CCN(CCCCCCN3CCN(c4ccnc5ccccc45)CC3)CC2)cc1,5.61
5,Cc1cccc(N2CCN(CCCCCCN3CCN(c4ccccn4)CC3)CC2)c1,4.23

# Molecular target: T1, 5-hydroxytryptamine receptor 1A (Rattus norvegicus, UniProt P19327)
# T1 sequence (P19327 whole entry): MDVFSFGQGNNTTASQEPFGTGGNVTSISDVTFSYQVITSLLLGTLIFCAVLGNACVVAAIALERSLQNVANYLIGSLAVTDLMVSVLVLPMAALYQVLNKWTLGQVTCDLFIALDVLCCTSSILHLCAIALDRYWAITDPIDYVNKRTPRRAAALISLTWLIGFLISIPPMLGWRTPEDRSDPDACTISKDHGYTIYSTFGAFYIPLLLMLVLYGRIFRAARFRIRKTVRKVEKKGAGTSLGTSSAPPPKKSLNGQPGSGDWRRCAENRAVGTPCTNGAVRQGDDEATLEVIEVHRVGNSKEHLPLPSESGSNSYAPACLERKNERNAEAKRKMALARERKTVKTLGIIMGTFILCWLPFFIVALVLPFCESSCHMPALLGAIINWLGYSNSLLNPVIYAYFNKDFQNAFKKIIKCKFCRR
# Experiment: Displacement of [3H]8OH-DPAT from 5HT1A receptor in rat CRL:CD(SD)BR-COBS hippocampus by scintillation spectrometry
# Format: tissue-based
# Conditions: not given
# Outline: as §1
row,Structure (SMILES),Ki
1,Cc1cccc(N2CCN(CCCCCCN3CCN(c4cccc(C)n4)CC3)CC2)c1,0.011 µM
2,Cc1cccc(N2CCN(CCCCCCN3CCN(c4cccc(C)c4)CC3)CC2)c1,0.048 µM
3,COc1cccc(N2CCN(CCCCCCN3CCN(c4cccc(Cl)c4)CC3)CC2)c1,0.001 µM
4,c1ccc(N2CCN(CCCCCCN3CCN(c4ccnc5ccccc45)CC3)CC2)cc1,0.049 µM
5,Cc1cccc(N2CCN(CCCCCCN3CCN(c4ccccn4)CC3)CC2)c1,0.002 µM

# Molecular target: D(1A) dopamine receptor (Rattus norvegicus, UniProt P18901)
# Sequence (P18901 whole entry): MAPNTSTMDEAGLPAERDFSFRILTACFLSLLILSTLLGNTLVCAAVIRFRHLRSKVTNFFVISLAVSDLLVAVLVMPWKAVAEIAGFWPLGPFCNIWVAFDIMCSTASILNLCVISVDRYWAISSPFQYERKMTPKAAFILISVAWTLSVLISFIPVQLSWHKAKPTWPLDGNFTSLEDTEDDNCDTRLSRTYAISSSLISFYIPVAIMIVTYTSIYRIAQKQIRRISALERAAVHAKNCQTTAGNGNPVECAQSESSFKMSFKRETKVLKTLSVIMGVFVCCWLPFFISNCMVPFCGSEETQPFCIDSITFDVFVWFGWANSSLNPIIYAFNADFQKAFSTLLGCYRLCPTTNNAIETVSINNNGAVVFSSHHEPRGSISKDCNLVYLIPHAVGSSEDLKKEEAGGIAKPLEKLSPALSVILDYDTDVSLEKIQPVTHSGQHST
# Experiment: Displacement of [3H]SCH23390 from dopamine D1 receptor in CRL:CD(SD)BR-COBS rat striatum by scintillation spectrometry
# Conditions: not given
row,Structure (SMILES),Ki
1,Cc1cccc(N2CCN(CCCCCCN3CCN(c4cccc(C)n4)CC3)CC2)c1,> 1 µM
2,Cc1cccc(N2CCN(CCCCCCN3CCN(c4cccc(C)c4)CC3)CC2)c1,> 1 µM
3,COc1cccc(N2CCN(CCCCCCN3CCN(c4cccc(Cl)c4)CC3)CC2)c1,> 1 µM
4,c1ccc(N2CCN(CCCCCCN3CCN(c4ccnc5ccccc45)CC3)CC2)cc1,> 1 µM
5,Cc1cccc(N2CCN(CCCCNC(=O)c3cc4ccccc4o3)CC2)c1,0.263 µM
6,Cc1cccc(N2CCN(CCCCCCN3CCN(c4ccccn4)CC3)CC2)c1,> 1 µM

# Molecular target: 5-hydroxytryptamine receptor 2A (Rattus norvegicus, UniProt P14842)
# Sequence (P14842 whole entry): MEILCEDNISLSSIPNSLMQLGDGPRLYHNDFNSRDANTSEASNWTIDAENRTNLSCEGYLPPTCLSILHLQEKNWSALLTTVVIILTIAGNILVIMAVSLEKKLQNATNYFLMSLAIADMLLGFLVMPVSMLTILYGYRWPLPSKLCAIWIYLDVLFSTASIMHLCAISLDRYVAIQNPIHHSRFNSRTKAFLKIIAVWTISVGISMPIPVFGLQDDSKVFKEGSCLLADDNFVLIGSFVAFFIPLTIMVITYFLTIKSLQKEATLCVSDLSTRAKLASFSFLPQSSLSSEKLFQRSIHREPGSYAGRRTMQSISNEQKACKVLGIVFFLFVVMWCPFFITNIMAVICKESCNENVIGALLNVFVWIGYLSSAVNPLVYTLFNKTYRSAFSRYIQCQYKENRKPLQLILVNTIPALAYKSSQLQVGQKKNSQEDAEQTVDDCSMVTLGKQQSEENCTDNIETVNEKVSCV
# Experiment: Displacement of [3H]ketanserin from 5HT2A receptor in CRL:CD(SD)BR-COBS rat cortex by scintillation spectrometry
# Conditions: not given
row,Structure (SMILES),Ki
1,Cc1cccc(N2CCN(CCCCCCN3CCN(c4cccc(C)n4)CC3)CC2)c1,0.006 µM
2,Cc1cccc(N2CCN(CCCCCCN3CCN(c4cccc(C)c4)CC3)CC2)c1,0.02 µM
3,COc1cccc(N2CCN(CCCCCCN3CCN(c4cccc(Cl)c4)CC3)CC2)c1,0.007 µM
4,c1ccc(N2CCN(CCCCCCN3CCN(c4ccnc5ccccc45)CC3)CC2)cc1,0.034 µM
5,Cc1cccc(N2CCN(CCCCCCN3CCN(c4ccccn4)CC3)CC2)c1,0.01 µM

# System: Mus musculus
# Experiment: Antipsychotic activity in NMRI mouse assessed as inhibition of PCP-induced locomotor activity at 3 mg/kg, ip administered 30 mins prior to testing measured for 60 mins
# Format: functional, organism-based
# Design: dose 3 mg/kg
# Conditions: not given
row,Structure (SMILES),Activity
1,Cc1cccc(N2CCN(CCCCCCN3CCN(c4cccc(C)n4)CC3)CC2)c1,Active
2,O=C(CCCN1CCC(O)(c2ccc(Cl)cc2)CC1)c1ccc(F)cc1 [HALOPERIDOL],Active
3,Cc1cccc(N2CCN(CCCCNC(=O)c3cc4ccccc4o3)CC2)c1,Active
4,Cc1cccc(N2CCN(CCCCCCN3CCN(c4ccccn4)CC3)CC2)c1,Active
5,O=C1CCc2ccc(OCCCCN3CCN(c4cccc(Cl)c4Cl)CC3)cc2N1 [ARIPIPRAZOLE],Active

# Molecular target: D(2) dopamine receptor (Rattus norvegicus, UniProt P61169)
# Sequence (P61169 whole entry): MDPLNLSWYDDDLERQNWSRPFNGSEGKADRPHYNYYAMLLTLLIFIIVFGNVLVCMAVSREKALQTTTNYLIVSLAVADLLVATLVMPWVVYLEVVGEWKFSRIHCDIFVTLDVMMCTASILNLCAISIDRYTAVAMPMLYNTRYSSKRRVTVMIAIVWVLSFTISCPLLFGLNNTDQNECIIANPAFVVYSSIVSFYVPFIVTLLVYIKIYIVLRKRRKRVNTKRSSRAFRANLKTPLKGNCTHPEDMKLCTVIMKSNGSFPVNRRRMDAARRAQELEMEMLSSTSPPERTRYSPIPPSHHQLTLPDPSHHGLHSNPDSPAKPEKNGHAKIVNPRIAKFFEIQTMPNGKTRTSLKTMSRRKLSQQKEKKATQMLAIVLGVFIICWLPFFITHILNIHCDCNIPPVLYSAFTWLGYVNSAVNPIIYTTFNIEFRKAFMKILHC
# Experiment: Displacement of [3H]spiperone from dopamine D2 receptor in CRL:CD(SD)BR-COBS rat striatum by scintillation spectrometry
# Conditions: not given
row,Structure (SMILES),Ki
1,Cc1cccc(N2CCN(CCCCCCN3CCN(c4cccc(C)n4)CC3)CC2)c1,0.033 µM
2,Cc1cccc(N2CCN(CCCCCCN3CCN(c4cccc(C)c4)CC3)CC2)c1,0.07 µM
3,COc1cccc(N2CCN(CCCCCCN3CCN(c4cccc(Cl)c4)CC3)CC2)c1,0.004 µM
4,c1ccc(N2CCN(CCCCCCN3CCN(c4ccnc5ccccc45)CC3)CC2)cc1,0.041 µM
5,Cc1cccc(N2CCN(CCCCNC(=O)c3cc4ccccc4o3)CC2)c1,0.0045 µM
6,Cc1cccc(N2CCN(CCCCCCN3CCN(c4ccccn4)CC3)CC2)c1,0.044 µM

# System: Mus musculus
# Experiment: Antipsychotic activity in NMRI mouse assessed as increase of spontaneous exploratory locomotor activity at 1 mg/kg, ip administered 30 mins prior to testing measured for 60 mins
# Format: functional
# Conditions: not given
row,Structure (SMILES),Activity
1,Cc1cccc(N2CCN(CCCCCCN3CCN(c4ccccn4)CC3)CC2)c1,inactive

# System: not listed separately
# Experiment: AUC (0 to 6 hrs) in NMRI mouse at 3 mg/kg, ip
# Format: ADME, organism-based
# Design: time < 6 hr, dose 3 mg/kg, route intraperitoneal
# Conditions: plasma
# Outline: as §2
row,Structure (SMILES),AUC(0-t) at 6 h
1,Cc1cccc(N2CCN(CCCCCCN3CCN(c4cccc(C)n4)CC3)CC2)c1,0.243 µg·h/mL
2,Cc1cccc(N2CCN(CCCCNC(=O)c3cc4ccccc4o3)CC2)c1,0.128 µg·h/mL

# System: Mus musculus
# Experiment: Antipsychotic activity in NMRI mouse assessed as reduction of PCP-induced locomotor activity at 10 mg/kg, ip administered 30 mins prior to testing measured for 60 mins
# Format: functional, organism-based
# Design: dose 10 mg/kg
# Conditions: not given
row,Structure (SMILES),Activity
1,Cc1cccc(N2CCN(CCCCCCN3CCN(c4cccc(C)n4)CC3)CC2)c1,Active
2,O=C(CCCN1CCC(O)(c2ccc(Cl)cc2)CC1)c1ccc(F)cc1 [HALOPERIDOL],Active
3,Cc1cccc(N2CCN(CCCCNC(=O)c3cc4ccccc4o3)CC2)c1,Active
4,Cc1cccc(N2CCN(CCCCCCN3CCN(c4ccccn4)CC3)CC2)c1,Active
5,O=C1CCc2ccc(OCCCCN3CCN(c4cccc(Cl)c4Cl)CC3)cc2N1 [ARIPIPRAZOLE],Active

# System: Mus musculus
# Experiment: Antipsychotic activity in NMRI mouse assessed as increase of MK-801-induced locomotor activity at 1 mg/kg, ip administered 30 mins prior to testing measured for 60 mins
# Format: functional, organism-based
# Design: dose 1 mg/kg
# Conditions: not given
row,Structure (SMILES),Activity
1,Cc1cccc(N2CCN(CCCCCCN3CCN(c4cccc(C)n4)CC3)CC2)c1,Active

# System: not listed separately
# Experiment: Lipophilicity, log D at pH 7.4
# Format: physicochemical
# Conditions: buffer
row,Structure (SMILES),logD
1,Cc1cccc(N2CCN(CCCCCCN3CCN(c4cccc(C)n4)CC3)CC2)c1,2.46
2,Cc1cccc(N2CCN(CCCCCCN3CCN(c4cccc(C)c4)CC3)CC2)c1,4.03
3,COc1cccc(N2CCN(CCCCCCN3CCN(c4cccc(Cl)c4)CC3)CC2)c1,3.89
4,c1ccc(N2CCN(CCCCCCN3CCN(c4ccnc5ccccc45)CC3)CC2)cc1,3.1
5,Cc1cccc(N2CCN(CCCCCCN3CCN(c4ccccn4)CC3)CC2)c1,2.72

# System: not listed separately
# Experiment: Tmax in NMRI mouse at 3 mg/kg, ip
# Format: ADME, organism-based
# Design: dose 3 mg/kg, route intraperitoneal
# Conditions: in vivo
# Outline: as §2
row,Structure (SMILES),Tmax
1,Cc1cccc(N2CCN(CCCCCCN3CCN(c4cccc(C)n4)CC3)CC2)c1,2 h
2,Cc1cccc(N2CCN(CCCCNC(=O)c3cc4ccccc4o3)CC2)c1,0.5 h
